Values after ≈ are worked out from the molar mass of the structure shown. Each block holds one molecule with its values, some of them ahead of it.
Columns and labels:
[1] = vs sucrose; stated without own test, ref not given; cited from earlier work
[2] = test system: mammalian mucosal α-glucosidase (rat intestinal acetone powder, RIAP); assay: Glucose generation rate; type: in vitro ADME; details: 5 mg/mL substrate, RIAP-derived α-glucosidase, 2 h
In short: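 Rat intestinal acetone powder (0.5 g) was extracted in 10 mL 100 mM sodium phosphate (pH 6.2) at 4 °C for 24 h and centrifuged. The supernatant was freeze-dried and re-dissolved in 10 mL of the same buffer as α-glucosidase. Test compound at 5 mg/mL was incubated with the enzyme. Aliquots were taken at 0, 10, 20, 30, 60 and 120 min, heat-inactivated for 10 min, and glucose was measured with a glucose assay kit.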

[3] = Water solubility evaluation; type: physicochemical; details: deionized water
In short: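 Compound was added to deionized water to supersaturation and stirred for 24 h at 25 °C. The mixture was centrifuged at 8000 × g, 25 °C, for 20 min. The supernatant was freeze-dried and the residue weighed.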

[4] = Static in vitro digestion simulation; type: in vitro ADME, human; details: oral, gastric and intestinal phases, 37 °C
In short: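 Static digestion of 50 mg test compound ran at 37 °C with stirring. Oral phase: saliva pH 7.0 (1.5 mM CaCl₂, 75 U/mL amylase), sampled at 5 min. Samples were heat-stopped (100 °C, 5 min), centrifuged and filtered, and glucose was measured by kit.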

HFD-fed C57BL/6 N mice [5] = assay: Immunoblot of tissue lysates from HFD-fed mice; type: in vivo, mouse; details: 0.2 g/L in drinking water, 16 weeks
In short: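 Mice were on a 16-week 60% kcal-fat HFD with test compound at 0.2 g/L in drinking water or plain water. Liver, gWAT and BAT lysates came from median-body-weight mice. Equal protein was run on SDS-PAGE, transferred to nitrocellulose and blocked in 5% skim milk. Primary antibodies (ACC, FAS, UCP1, p-PLIN, HSP90) ran overnight at 4 °C, then secondary 2–3 h at room temperature. Detection was by ECL with band densitometry, n = 4 per group.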

[6] = TGA; cited from earlier work
HFD-fed C57BL/6 N mice [7] = assay: Serum analysis of HFD-fed mice; type: in vivo, mouse; details: 0.2 g/L in drinking water, 16 weeks
In short: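 After 16 weeks of 60% kcal-fat HFD with test compound at 0.2 g/L in drinking water or plain water, mice were euthanised with CO2. Blood was taken by cardiac puncture. An automated chemistry analyser measured serum cholesterol, TG, ALT, AST and glucose (n = 5 per group). Data are mean ± SEM with one-way ANOVA and Dunnett's or Tukey's test.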

HFD-fed C57BL/6 N mice [8] = assay: HFD-induced obesity in mice: body weight, intake, tissue weight, histology; type: in vivo, mouse; details: 0.2 g/L in drinking water, 16 weeks
In short: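 Eight-week-old C57BL/6N mice were kept on a 60% kcal-fat HFD for 16 weeks with test compound at 0.2 g/L in drinking water ad libitum, or plain water. Estimated intake was about 0.675 mg/mouse/day. Body weight was taken weekly and food/water every other day (n = 10). Median-weight mice gave formalin-fixed paraffin sections (gWAT 7 μm, liver 5 μm), H&E stained (n = 5). Adipocyte size came from about 3,000 cells, four images per mouse. Data are mean ± SEM.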

[9] = Thermogravimetric analysis; type: physicochemical; details: TGA
[10] = Storage stability in aqueous solution; type: physicochemical; details: 1 month, 25 °C
In short: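 Aqueous solutions of 1–2% (w/v) were held at 25 °C for up to 1 month. Compound remaining in the supernatant at 0, 7, 15 and 30 days was quantified by HPLC.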

[11] = pH stability in Britton–Robinson buffer; type: physicochemical
In short: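 Compound was dissolved at 0.05% (w/v) in Britton–Robinson buffer over pH 1.4–10. The amount remaining was quantified by HPLC.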

rats = details: cited from earlier work

Glucose released [2]: almost no glucose release
solubility at 24 h [3]: 11 ± 3.11 mg/mL (≈ 13.6 mM)
Hydrolysis in in vitro simulated digestion [4]: 2%
Molecule: C=C1C[C@@]23CC[C@H]4[C@@](C)(CCC[C@@]4(C)C(=O)O[C@@H]4O[C@H](CO)[C@@H](O)[C@H](O)[C@H]4O)[C@@H]2CC[C@]1(O[C@@H]1O[C@H](CO)[C@@H](O)[C@H](O)[C@H]1O[C@@H]1O[C@H](CO)[C@@H](O)[C@H](O)[C@H]1O)C3 [ST, stevioside]
Sweetness relative to sucrose [1]: 250 times

Molecule: rebaudioside A [Reb A]
ACC protein expression in liver (HFD-fed C57BL/6 N mice [5]): increased
p-PLIN protein level in gWAT (HFD-fed C57BL/6 N mice [5]; vs control): substantially decreased
Second-stage mass loss temperature previously reported [6]: 284.71 °C
Sweetness relative to sucrose [1]: 250 times
Serum TG (HFD-fed C57BL/6 N mice [7]): remained unchanged
Serum cholesterol (HFD-fed C57BL/6 N mice [7]): remained unchanged
Crown-like structure (CLS) in gWAT, inflammatory indicator (HFD-fed C57BL/6 N mice [8]): significantly increased
Number of large adipocytes in gWAT (HFD-fed C57BL/6 N mice [8]): remained unchanged
Water intake and food consumption (HFD-fed C57BL/6 N mice [8]): comparable across the groups
gWAT weight (HFD-fed C57BL/6 N mice [8]): did not increase
Body weight (HFD-fed C57BL/6 N mice [8]; vs control): no effect
Temperature at which second-stage mass loss commenced [9]: 280–290 °C
Initial mass retained at 597 °C ([9]; 597 °C): 9.92 ± 0.45%
Initial mass retained, second-stage mass loss ([9]; stage commencing at approximately 280–290 °C): 19.89 ± 1.67%
Initial concentration remaining after storage, 1% (w/v) aqueous solution ([10]; 1% (w/v)): 52.61 ± 1.69%
Initial concentration remaining after storage, 2% (w/v) aqueous solution ([10]; 2% (w/v)): 32.14 ± 3.78%
Glucose released [2]: almost no glucose release
Initial concentration retained at pH 1.4 ([11]; pH 1.4, 0.05% (w/v) in Britton–Robinson buffer): 25.26 ± 3.19%
Initial concentration retained at pH 2 ([11]; pH 2, 0.05% (w/v) in Britton–Robinson buffer): 82.67 ± 2.39%
Initial concentration retained at pH 10 ([11]; pH 10, 0.05% (w/v) in Britton–Robinson buffer): 84.56 ± 1.68%
Water solubility ([3]; stirred 24 h at 25 °C): 5.10 ± 2.93 mg/mL
No-observed-adverse-effect level (NOAEL) (rats): 4100 mg/kg/day
Hydrolysis in in vitro simulated digestion [4]: 2%

Source: publication PMC12618661 (NPJ Science of Food, 2025)
